Screening results deposited in PubChem by several laboratories.
This is a sample that favours compounds with a hit; in the whole collection about 3.8% have one here.
MrgX1 ag – agonists of human MrgX1 receptor, primary screen, HEK293 cells, Fluo-4 calcium flux; Fluo-4 calcium fluorescence, agonist mode; hits give high values; B-score at 10 µM; actives 0.44% (n = 310,000); AID 588627, 2011;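 active = calcium response B-score plate-corrected fluorescence ratio at least 3 library SD, with starting fluorescence B-score inside 5 SD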
Target sequence (Q96LB2 whole entry, looked up): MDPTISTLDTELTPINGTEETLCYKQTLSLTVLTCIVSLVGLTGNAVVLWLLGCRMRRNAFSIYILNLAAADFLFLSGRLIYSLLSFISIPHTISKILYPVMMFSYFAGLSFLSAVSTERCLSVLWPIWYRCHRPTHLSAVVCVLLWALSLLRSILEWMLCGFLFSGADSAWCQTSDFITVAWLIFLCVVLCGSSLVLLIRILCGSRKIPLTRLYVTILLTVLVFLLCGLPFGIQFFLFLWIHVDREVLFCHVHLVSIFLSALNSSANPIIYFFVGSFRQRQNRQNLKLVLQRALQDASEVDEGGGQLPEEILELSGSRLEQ
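Material: HEK293 cells stably expressing human MrgX1 receptor | Quantity: 15,000 cells per well | Times: Cells plated overnight, dye loaded 0.5 h 37 °C, 0.5 h room temperature | Measured by: Kinetic Fluo-4 NW fluorescence of intracellular calcium | Control set: Positive and negative controls per plate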
MrgX1 allo act – positive allosteric modulators of MrgX1, primary screen, HEK293 cells, Fluo-4 calcium flux. actives 0.63% (n = 310,000). B-score at 10 µM. AID 588675, 2011. Mas-related G-protein coupled receptor member X1 (Homo sapiens), Q96LB2. FDSS; hits give high values;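 active = plate-corrected calcium response at least 3 library SD above typical, normal starting fluorescence, not activating the receptor alone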;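 note: compound read alongside a low EC10 to EC30 dose of BAM8-22 agonist; peak minus trough fluorescence over baseline measured at the second addition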
RGS4 inh – RGS4 inhibitors, primary screen, cell-based, HEK293 M3R inducible RGS4, calcium flux. Regulator of G-protein signaling 4 (Homo sapiens), P49798. B-score at 10 µM. AID 463165, 2010. actives 0.45% (n = 310,000). Fluo-4 calcium flux; hits give high values; triggered by carbachol at its EC20;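 active = B-score, a plate-corrected calcium signal, over three deviations above library mean, with baseline fluorescence within five deviations of library mean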;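 note: RGS4 expression induced by doxycycline in cells with stable M3 receptor; B-score is computed from the integrated fluorescence ratio over baseline after carbachol; higher B-score means a larger calcium signal and so more RGS4 inhibition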
Target sequence (P49798 whole entry, looked up): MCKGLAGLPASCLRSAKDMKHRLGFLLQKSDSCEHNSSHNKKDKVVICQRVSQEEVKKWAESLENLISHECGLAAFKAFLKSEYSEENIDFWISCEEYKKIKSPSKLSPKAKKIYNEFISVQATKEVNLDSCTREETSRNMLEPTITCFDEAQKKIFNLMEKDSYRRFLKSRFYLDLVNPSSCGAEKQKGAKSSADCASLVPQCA
MrgX1 antagonist – antagonists of human MrgX1 receptor, primary screen, HEK293 cells, Fluo-4 calcium flux. Mas-related G-protein coupled receptor member X1 (Homo sapiens), Q96LB2. BAM8-22 antagonism; hits give low values. B-score at 10 µM. actives 1.3% (n = 310,000);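 active = calcium-response B-score plate-corrected more than 3 library SD below zero, starting fluorescence within 5 deviations, no agonist response on first addition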;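 note: peak minus trough fluorescence over baseline after final BAM8-22 challenge near maximal dose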
Hep lipid drop – inhibitors of hepatocyte lipid droplet formation, primary screen, imaging, high-throughput imaging, BODIPY stain | AML12 mouse hepatocytes, oleate lipid droplets | inhibition, % at 6.5 µM | actives 0.4% (n = 240,000);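 active = lipid droplet intensity inhibited by at least 50%, with more than 500 cells counted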
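Material – mouse AML12 hepatocyte cell line, fixed after treatment · Compound dosing – one dose, 6.5 µM compound · Times – compound with oleate, overnight · Measured by – Image-based BODIPY and DAPI two-channel analysis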
RGS4 pot – RGS4 potentiators or activators, primary screen, cell-based, HEK293 M3R inducible RGS4, calcium flux. carbachol calcium flux Fluo4; hits give low values. B-score at 10 µM. actives 0.92% (n = 310,000);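 active = B-score of the integrated calcium signal more than 4 SD below the library mean, with starting fluorescence not abnormally high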;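 note: negative B-score means reduced calcium response which marks RGS4 activation or potentiation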
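test system = HEK293 cells with stable M3R and inducible RGS4 | schedule = recording 10 s baseline at 1 Hz, 100 s post-agonist | technique = Fluo4-AM (2 µM) calcium-flux fluorescence, kinetic read | measure = Agonist-evoked peak-minus-minimum fluorescence over baseline, integrated ratio, B score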
RGS4 activ val – reduced carbachol calcium response, RGS4-induced M3R cells, confirmation, RGS4 activator project, cell-based, HEK293 M3R/RGS4 inducible, calcium flux, duplicate; actives 89% (n = 1,100); shares compounds with RGS4 pot; carbachol calcium flux Fluo4; inhibition, % at 10 µM;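 active = inhibition above 3 SD of the buffer control wells, cut at about 41% in these data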;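 note: signal is the integrated peak-minus-minimum Fluo4 fluorescence over baseline ratio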
M3R Ca counter – counter-screen for RGS4 activators: effect in non-induced cells; shares compounds with RGS4 pot; HEK293 M3R non-induced RGS4, Fluo4 calcium flux; after carbachol challenge at its EC90; inhibition, % at 10 µM; actives 82% (n = 1,100);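 active = inhibition exceeding 3 SD of buffer-only control wells, cut at about 26% in these data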;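 note: percent drop in integrated peak-minus-baseline over baseline Fluo4 ratio after carbachol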
* = called active by the depositor; i = inactive; · = not tested or not shown.

SMILES	MrgX1 ag	MrgX1 allo act	RGS4 inh	MrgX1 antagonist	Hep lipid drop	RGS4 pot	RGS4 activ val	M3R Ca counter
CCc1nnc2sc(-c3ccc(NC(=O)c4ccc5c(c4)OCCO5)cc3)nn12	i	i	i	i	13	i	·	·
Cc1cccc[n+]1CC(=O)N1c2ccccc2Sc2ccccc21	i	i	i	i	10	-14*	92*	87*
COCCCN1C(=O)C(=O)/C(=C(/O)c2ccc(S(=O)(=O)N3CCOCC3)cc2)C1c1ccc(OC)cc1 (configuration not stated)	i	i	i	i	5	i	·	·
CCN=C1SC(C(=O)Nc2cccc(Br)c2)CC(=O)N1CC (configuration not stated)	i	i	i	i	22	-7.8*	56*	84*
O=C(CNC1CCCC1)Nc1ccc(N2CCCCCC2)cc1	i	i	i	i	6	-8*	84*	36*
O=C(CSc1nc(=O)n2ccccc2n1)N1CCCCCC1	i	i	i	i	·	i	·	·
O=C(CNC(=O)Cc1ccccc1)NCC(=O)OCc1ccccc1	i	i	i	i	·	i	·	·
COCc1ccc(C(=O)N(C)C2CCCN(Cc3ccccc3F)C2)o1 (configuration not stated)	i	i	i	i	20	-8.6*	56*	0
CCOC(=O)c1cc(C)nc(N2CCCCC2)c1C#N	i	i	i	i	·	-11*	0	0
CCCSc1cc(NCCOC(C)=O)c([N+](=O)[O-])c2nonc12	i	i	i	i	7	i	·	·
O=C1CSC2(C(=O)N3CCCc4cccc2c43)N1c1cccc(C(F)(F)F)c1 (configuration not stated)	i	i	i	i	·	-8.2*	90*	76*
CC(=O)N1CCOc2ccc(S(=O)(=O)N3CCC(C(=O)Nc4ccc(C)cc4C)CC3)cc21	i	i	i	i	6	-8.6*	0	0
CC(=O)Oc1c(Cl)c(N2CCOCC2)c(OC(C)=O)c2ccccc12	i	i	i	i	0	i	·	·
Cc1ccc(-c2onc(C)c2C)cc1S(=O)(=O)N1CCOc2ccccc21	i	i	i	i	-34	-8.1*	73*	84*
CCOc1ccc(S(=O)(=O)N2CCC(C(=O)NC3CC3)CC2)cc1Cl	i	i	i	i	2	i	·	·
Cc1cc2c(s1)Nc1ccccc1N=C2N1CCN(C)CC1	i	i	i	i	-16	-9.5*	91*	85*
CC(=O)NC(CC(=O)OCC(=O)N1CCc2ccccc21)c1ccccc1 (configuration not stated)	i	i	i	i	·	i	·	·
CCOC(=O)N1CCC(N2CCCC(C(=O)c3cc(C)c(OC)c(C)c3)C2)CC1 (configuration not stated)	i	i	i	i	-16	-8.1*	79*	35*
C1CCN(CCCNC2C3CC4CC(C3)CC2C4)C1 (configuration not stated)	i	i	i	i	35	i	·	·
COc1ccccc1N1CCN(C(=O)c2ccc3c(c2)NC(=O)C(CSCc2ccccc2C)N3)CC1 (configuration not stated)	i	i	i	i	-2	i	·	·
COc1ccc(OCC(=O)N2N=C(C(F)F)CC2(O)C(F)F)cc1 (configuration not stated)	i	i	i	i	-4	i	·	·
CC(=O)Nc1ccc(NC(=O)c2ccccc2C)cc1	i	i	i	i	20	i	·	·
CCCCCCc1cc2cc(C(=O)Nc3ccccc3)c(=O)oc2cc1O	i	i	i	i	-4	i	·	·
Cc1cccnc1CN1CCN(Cc2nc(C(c3ccccc3)c3ccccc3)no2)CC1	i	i	i	i	-7	-8.7*	93*	82*
O=C(NCC1CCCO1)C(c1ccccn1)N(Cc1ccccc1Cl)C(=O)CN1C(=O)c2ccccc2S1(=O)=O (configuration not stated)	i	i	i	i	0	i	·	·
SMILES	MrgX1 ag	MrgX1 allo act	RGS4 inh	MrgX1 antagonist	Hep lipid drop	RGS4 pot	RGS4 activ val	M3R Ca counter
COc1ccccc1NS(=O)(=O)c1ccc(NC(C)=O)cc1	i	i	i	i	4	i	·	·
Cc1cc2c(cc1C)N(C(=O)CSc1nncn1C)C(C)(C)c1ssc(=S)c1-2	i	i	i	i	-42	i	·	·
COc1ccc(C(=O)C2CCCN(C3Cc4ccccc4C3)C2)cc1OC (configuration not stated)	i	i	i	i	7	-8.6*	86*	46*
N#CC1=C(N)OC2=C(C(=O)CC(c3ccccc3)C2)C1c1ccc2c(c1)OCO2 (configuration not stated)	i	i	i	i	-8	-8.2*	92*	68*
Cc1ccc(C(=O)OCC(=O)NNC(=O)c2ccc([N+](=O)[O-])cc2)o1	i	i	i	i	·	i	·	·
COc1c(OC(C)=O)ccc(/C=C/c2ccc3cccc(OCc4ccccc4)c3n2)c1[N+](=O)[O-]	i	i	i	i	9	i	·	·
Cc1cc(C)cc(NC(=O)c2ccc(Cn3nc(C)c(Cl)c3C)o2)c1	i	i	i	i	-43	-12*	70*	64*
O=C(NC1CCCC1)c1cc2nc(-c3ccccc3)cc(-c3ccccc3)n2n1	i	i	i	i	2	-7.7*	82*	84*
CCCCN(C)C(=O)c1cc2c(Cl)nc3ccccc3c2s1	i	i	i	i	-36	-8.7*	59*	45*
Cc1c(C)c2ccc(OCC(=O)NCCCn3ccnc3)c(C)c2oc1=O	i	i	i	i	-10	i	·	·
COc1cccc(-c2nn(-c3ccc(C)cc3)cc2C(=O)N2CCc3cc(OC)c(OC)cc3C2)c1	i	i	i	i	·	-9.2*	45*	0
CC(C)(O)C#Cc1ccc(CN2CCCC(CO)(Cc3cccc(Cl)c3)C2)cc1 (configuration not stated)	i	i	i	i	-14	-9*	76*	31*
COC(=O)c1ccc(CNC(=O)COC(=O)Cc2ccsc2)cc1	i	i	i	i	-4	i	·	·
COc1ccccc1C(CNc1ncnc2sc(C)c(C)c12)N(C)C (configuration not stated)	i	i	i	i	-24	-11*	80*	42*
